Laboratory results: publication PMC8892239 (EFSA Journal, 2022)
In brackets after ≈: the same amount, converted by molar mass. Read-outs that look alike come from different tables or passages of the source.

Tests used:
[1] = Stability of EQ in a vitamin/mineral premixture; type: physicochemical; conditions: premixture with 5% EQ
[2] = Metabolism of 14C-EQ in liver microsomes; type: in vitro ADME, rat, laying hen and goat; conditions: 10 and 100 µM, 37°C, 2 h
Summary of the method: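 Liver microsomes were used. Hen (Isa-Warren) and goat (Deutsche Edelziege/Burenziege) microsomes were prepared in-house; rat microsomes were commercial. Incubation was with ring-¹⁴C(U)-labelled test compound at 10 and 100 µM, 37°C, 2 h.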

cattle for fattening = test: Tolerance study in cattle for fattening; type: in vivo, male Holstein calves
[3] = Residues of EQ and metabolites/TPs in piglet tissues; type: in vivo; conditions: piglets
[4] = Residues of EQ and metabolites/TPs in cattle tissues; type: in vivo; conditions: for concentration at 42 days: Holstein, bovine, oral, 50 mg EQ/kg complete feed; for residue in muscle, highest value: LOQs as above
[5] = Residues of EQ and EQDM in fish flesh; type: in vivo; conditions: Atlantic salmon, oral, 50 mg EQ/kg feed
Summary of the method: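 Flesh was sampled from 15 fish per group after 90 days of feeding. The parent compound and its dimer were quantified by HPLC with fluorescence detection.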

Eisenia andrei = test: Earthworm reproduction test, OECD 222; type: in vivo; conditions: 56 days, nominal
Summary of the method: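 GLP 56-day Eisenia andrei test per OECD 222. Eight nominal soil levels were used: 16, 29, 53, 95, 171, 309, 556 and 1,000 mg/kg soil DW. A solvent control was included. Four replicates per treatment, eight for the solvent control, 10 worms per replicate. Reproduction, mortality and growth were scored.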

Daphnia magna = test: 21-day semi-static reproduction test; type: in vivo
Chironomus riparius = test: Water-sediment test with spiked sediment, OECD 218, 28 days; type: in vivo; conditions: nominal
Summary of the method: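 GLP static 28-day Chironomus riparius water–sediment test per OECD 218. The sediment was spiked at 62.5, 125, 250, 500 and 1,000 mg/kg sediment DW (nominal).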

Caenorhabditis elegans = test: Sediment toxicity test, ISO 10872, 96 h; type: in vivo
Summary of the method: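 GLP sediment test with Caenorhabditis elegans per ISO 10872. Sediment levels were 25.6, 64, 160, 400 and 1,000 mg/kg sediment DW, with four replicates per control and per concentration. Fertility, reproduction and growth were read 96 h after the nematodes were added.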

[6] = system: Skeletonema pseudocostatum; test: Marine algal growth inhibition test, ISO 10253:2016; type: in vivo; conditions: read-out: ErC50
Summary of the method: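 Test concentrations were measured analytically at 0 and 72 h. Endpoints were expressed on the geometric mean of the measured concentrations. An EC50 was also predicted from the initially measured concentrations.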

[7] = Antioxidant efficacy, storage of complete feed for chickens for fattening
[8] = Antioxidant efficacy, storage of complete feed for sows; conditions: for peroxide value after 3 months of storage: basal feed 47.3 meq O2/kg fat
[9] = Oxygen bomb method, feed for chickens for fattening; conditions: for induction period: basal feed 7 h
[10] = Oxygen bomb method, feed for sows
Beagle dogs = conditions: ref EFSA FEEDAP Panel, 2015, cited from earlier work
[11] = ref EFSA, 2010, cited from earlier work
[12] = at 22°C; ref EFSA, 2010; cited from earlier work
[13] = ref EFSA FEEDAP Panel, 2015; cited from earlier work
[14] = control feed (0 mg EQ/kg), 42 days, mean ± SD, LOQs as above

Question: With `CCOc1ccc2c(c1)C(C)=CC(C)(C)N2` [EQ, 6‐ethoxy‐1,2‐dihydro‐2,2,4‐trimethylquinoline] as the molecule, how does the EQ disappeared ([1]; 90 days at 25°C, 60% RH) read?
Answer: About 50%

Question: What about the “time to a similar (about 50%) decline of EQ” value ([1]; at 40°C) of the same molecule?
Answer: 8 days

Question: And the extent of metabolism [2]?
Answer: metabolised extensively

Question: And the “number of metabolites identified” value ([2]; irrespective of origin)?
Answer: 18

Question: What about the margin of safety (cattle for fattening; 50 mg ethoxyquin/kg feed) of the same molecule?
Answer: 10

Question: And the gamma-glutamyl transpeptidase (cattle for fattening; 1× (50 mg/kg feed), 42 days)?
Answer: 22.4 µ/L

Question: And the platelet count (cattle for fattening; 1× (50 mg/kg feed), 42 days)?
Answer: 452000 µL⁻¹

Question: And the platelet count (cattle for fattening; 3× (150 mg/kg feed), 42 days)?
Answer: 394000 µL⁻¹

Question: What about the platelet count (cattle for fattening; 10× (500 mg/kg feed), 42 days, p = 0.01 to the control) of the same molecule?
Answer: 264000 µL⁻¹

Question: What about the residue in kidney ([3]; control feed (0 mg EQ/kg), 42 days, mean ± SD, LOQs 1.5 to 2 µg EQ, EQDM, metabolite A/kg, 0.5 µg EQI/kg) of the same molecule?
Answer: ˂ LOQ^( ^b ^)

Question: What about the residue in muscle [3, 14] of the same molecule?
Answer: ˂ LOQ

Question: What about the “residue in subcutaneous fat” value [3, 14] of the same molecule?
Answer: ˂ LOQ

Question: And the residue in muscle ([3]; feed with 50 mg EQ/kg for 42 days, LOQs 1.5 to 2 µg EQ, EQDM, metabolite A/kg, 0.5 µg EQI/kg)?
Answer: ˂ LOQ

Question: What about the concentration at 42 days ([4]; kidney, residue in kidney, highest value, cattle, 50 mg EQ/kg complete feed for 42 days, LOQs 1.5–2 µg EQ, EQDM, metabolite A/kg, 0.5–1 µg EQI, DHEQ/kg) of the same molecule?
Answer: 19.9 ng/g

Question: And the concentration at 42 days ([4]; liver)?
Answer: 34 ng/g

Question: What about the “residue in muscle, highest value” ([4]; cattle, 50 mg EQ/kg complete feed for 42 days) of the same molecule?
Answer: ˂ LOQ

Question: What about the “residue in muscle, highest value” ([4]; cattle, control (0 mg EQ/kg feed), 42 days) of the same molecule?
Answer: ˂ LOQ

Question: And the concentration at 90 days [5]?
Answer: 40 ng/g

Question: And the “LC50 (mortality)” value (Eisenia andrei)?
Answer: 693 mg test item/kg soil DW

Question: What about the NOEC for biomass (Eisenia andrei) of the same molecule?
Answer: ≥ 556 mg test item/kg soil DW

Question: And the NOEC for mortality (Eisenia andrei)?
Answer: 556 mg test item/kg soil DW

Question: What about the NOEC for reproduction (Eisenia andrei) of the same molecule?
Answer: 171 mg test item/kg soil DW

Question: And the EC10 (Daphnia magna; as used in risk characterisation)?
Answer: 0.06 µg/mL (≈ 0.276 µM)

Question: And the “21-day EC10 (number of offspring per introduced and survived parent)” value (Daphnia magna; nominal concentrations, 95% confidence interval 46.9–76.0)?
Answer: 0.0597 µg/mL

Question: And the EC10 development rate (Chironomus riparius)?
Answer: > 250 mg/kg sediment DW

Question: What about the NOEC development rate (Chironomus riparius) of the same molecule?
Answer: 125 mg/kg sediment DW

Question: And the NOEC emergence rate (Chironomus riparius)?
Answer: 250 mg/kg sediment DW

Question: What about the “EC10 for fertility and growth” value (Caenorhabditis elegans) of the same molecule?
Answer: > 1,000 mg/kg sediment DW

Question: And the EC10 for reproduction (Caenorhabditis elegans)?
Answer: 727 mg/kg sediment DW

Question: And the “NOEC for fertility, reproduction and growth” value (Caenorhabditis elegans)?
Answer: 400 mg/kg sediment DW

Question: What about the EC50 [6] of the same molecule?
Answer: 3.3 µg/mL (≈ 15.2 µM)

Question: And the “loss of EQ content in feed after 3 months” value ([7]; 25–30°C, 55–65% RH, EQ = 50 mg EQ/kg feed (EQ50))?
Answer: approximately 40%

Question: And the “range in which considered an efficacious antioxidant in feed” value ([7]; Panel's overall conclusion)?
Answer: 25–50 mg/kg complete feed

Question: And the “EQ content after 3 months of storage” value ([8]; 25 mg EQ/kg feed (EQ25))?
Answer: completely disappeared

Question: And the “peroxide value after manufacturing” value ([8]; 25 mg EQ/kg feed (EQ25))?
Answer: 0.89 meq O2/kg fat

Question: And the “peroxide value after 3 months of storage” value ([8]; 25 mg EQ/kg feed (EQ25))?
Answer: approx. 23.8

Question: And the “peroxide value after manufacturing” value ([8]; 50 mg EQ/kg feed (EQ50))?
Answer: 1.36 meq O2/kg fat

Question: And the “reduction of EQ after 3 months of storage” value ([8]; 50 mg EQ/kg feed (EQ50))?
Answer: approx. 80%

Question: What about the “peroxide value after 3 months of storage” value ([8]; 50 mg EQ/kg feed (EQ50)) of the same molecule?
Answer: ~13.6

Question: And the induction period ([9]; 25 mg ethoxyquin/kg feed)?
Answer: 7.6 h

Question: And the protection factor ([9]; 50 mg ethoxyquin/kg feed)?
Answer: 1.46

Question: And the induction period ([9]; 50 mg ethoxyquin/kg feed)?
Answer: 9.9 h

Question: What about the protection factor ([10]; 25 mg ethoxyquin/kg feed (EQ25)) of the same molecule?
Answer: 1.50

Question: What about the protection factor ([10]; 50 mg ethoxyquin/kg feed (EQ50)) of the same molecule?
Answer: 1.78

Question: What about the “lowest NOAEL” value (Beagle dogs; dogs, based on hepatocellular necrosis) of the same molecule?
Answer: 2 mg/kg bw per day

Question: And the “maximum potentially safe concentration in feeds for dogs” value (Beagle dogs)?
Answer: 11 mg/kg complete feed

Question: What about the “Octanol/water partition coefficient (log Kow 25°C)” value ([11]; pH 5) of the same molecule?
Answer: 3.18

Question: And the “Octanol/water partition coefficient (log Kow 25°C)” value ([11]; pH 7)?
Answer: 3.39

Question: And the “Octanol/water partition coefficient (log Kow 25°C)” value ([11]; pH 9)?
Answer: 3.19

Question: And the Dissociation constant [12]?
Answer: 4.56 at 22 °C

Question: What about the “conclusion on toxicological profile” value [13] of the same molecule?
Answer: not genotoxic, carcinogenic, and does not cause developmental toxicity in the offspring
